# Measured values: ChEMBL document CHEMBL1124464, “Peripherally acting enkephalin analogues. 2. Polar tri- and tetrapeptides” (1989)
# Key:
# Assay type in all cases: functional
# Mus musculus [1] = test: Antinociceptive activity of subcutaneously administered compound in acetic acid (AA) induced writhing mice; details: sc
# In short: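 Male TFW mice, groups of five to six, given drug subcutaneously (10 mL kg-1), then ip acetic acid 0.6% at 25 mL kg-1. Writhes counted for 5 min beginning 15 min after acetic acid. ED50 = dose reducing writhes 50% versus vehicle, by linear regression.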
# Mus musculus [2] = test: Antinociceptive activity of subcutaneously administered compound in phenyl-p-benzoquinone induced writhing mice; details: Mus musculus, sc; read-out: ED50
# In short: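 Groups of five to six female CD1 mice given drug subcutaneously (10 mL kg-1) 30 min before ip phenyl-p-benzoquinone 2.5 mg kg-1. Writhes (abdominal constrictions/hind-limb extensions) counted over 2.5 min from 10 min post-PBQ. ED50, the dose giving 50% fewer writhes than vehicle, from linear regression.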
# Mus musculus [3] = test: Antinociceptive activity in the hot plate test (central activity) in rodents, when compound administered subcutaneously at 50 mg
# In short: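 Male CFLP mice (Hacking and Churchill), groups of five to six, dosed sc at 10 mL kg-1 and placed on a copper surface held at 55 °C. Signs of discomfort (paw licking/shaking, jumping) were scored, with a 30-s cut-off. ED50 is the dose doubling response latency versus vehicle, estimated by parallel-line probit analysis.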
# Mus musculus [4] = organism: Mus musculus; test: Dose ratio in the presence and absence of the peripheral opioid antagonist in N-methyl-nalorphine in AA writhing mice
# In short: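 Acetic acid (0.6%, ip) writhing in male TFW mice; N-methylnalorphine 11.5 mg kg-1 ip 20 min before subcutaneous agonist. Writhes counted 5 min from 15 min post-irritant. Dose ratio taken as the shift between parallel regression lines with and without antagonist.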
# Mus musculus [5] = test: Antinociceptive activity of perorally administered compound (20 mg) in phenyl-p-benzoquinone induced writhing mice
# In short: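 Female CD1 mice (Charles River), groups of five to six, dosed orally by blunt intragastric needle (10 mL kg-1) 30 min before ip PBQ at 2.5 mg kg-1. Abdominal constrictions/hind-limb extensions were counted over 2.5 min starting 10 min after PBQ. ED50 is the dose halving writhes versus vehicle, estimated by linear regression.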
# Cavia porcellus = organism: Cavia porcellus; test: Inhibition of electrically induced contractions on the guinea pig ileum; details: read-out: ED50 (the source's name)
# In short: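 Guinea pig ileum contractions evoked by coaxial stimulation at 0.1 Hz, 0.5-ms pulses, supramaximal voltage, recorded isometrically; dose-response curves built with 15-min washout between doses.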
# Mus musculus [6] = test: Antinociceptive activity in the hot plate test (central activity) in rodents, when compound administered subcutaneously; details: sc
# In short: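 Male CFLP mice, groups of five to six, placed on a copper surface held at 55 °C; latency to paw licking/shaking or jumping recorded, 30-s cut-off. Drug given subcutaneously at 10 mL kg-1. ED50 = dose doubling response latency versus vehicle, by parallel-line probit analysis.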
# Mus musculus [7] = test: Antinociceptive activity of perorally administered compound in phenyl-p-benzoquinone induced writhing mice; details: po
# In short: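 Female CD1 mice, groups of five to six, dosed orally by blunt intragastric needle (10 mL kg-1) 30 min before ip phenyl-p-benzoquinone 2.5 mg kg-1. Abdominal constrictions/hind-limb extensions counted over 2.5 min starting 10 min after PBQ. ED50 = dose halving writhes versus vehicle, by linear regression.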
SMILES,ED50 (Mus musculus [1]) [mg/kg],ED50 (Mus musculus [2]) [mg/kg],Inhibition (Mus musculus [3]) [%],Ratio (Mus musculus [4]),Inhibition (Mus musculus [5]) [%],EC50 (Cavia porcellus) [nM],ED50 (Mus musculus [6]) [mg/kg],ED50 (Mus musculus [7]) [mg/kg]
CC(=O)O.CCN(CCc1ccc(Cl)c(Cl)c1)C(=O)CNC(=O)[C@@H](CCCN=C(N)N)NC(=O)[C@H](Cc1ccc(O)cc1)N=C(N)N,0.62,0.2,0,1,14,< 100,–,–
CC(=O)O.CCN(CCc1ccco1)C(=O)CNC(=O)[C@@H](CCCN=C(N)N)NC(=O)[C@H](Cc1ccc(O)cc1)N=C(N)N,–,0.32,–,–,10,10.9,–,–
CC(=O)O.CCN(CCc1cccs1)C(=O)CNC(=O)[C@@H](CCCN=C(N)N)NC(=O)[C@H](Cc1ccc(O)cc1)N=C(N)N,–,0.44,–,–,15,9.3,22.9,–
CC(=O)O.CCN(CCc1ccc(F)cc1)C(=O)CNC(=O)[C@@H](CCCN=C(N)N)NC(=O)[C@H](Cc1ccc(O)cc1)N=C(N)N,0.02,0.08,–,2.4,–,6.8,20,5.3
CC(=O)O.CCN(Cc1ccc(-c2ccccc2)cc1)C(=O)CNC(=O)[C@@H](CCCN=C(N)N)NC(=O)[C@H](Cc1ccc(O)cc1)N=C(N)N,–,2.3,–,–,0,324,–,–
CC(=O)O.CCN(Cc1ccccc1F)C(=O)CNC(=O)[C@@H](CCCN=C(N)N)NC(=O)[C@H](Cc1ccc(O)cc1)N=C(N)N,0.81,0.43,–,7.8,16,20.6,14.6,–
CC(=O)O.CCN(CCc1cccc2ccccc12)C(=O)CNC(=O)[C@@H](CCCN=C(N)N)NC(=O)[C@H](Cc1ccc(O)cc1)N=C(N)N,–,1.4,0,–,0,30,–,–
NC(N)=NCCC[C@@H](NC(=O)[C@@H](N)Cc1ccc(O)cc1)C(=O)NCCSCCc1ccc([N+](=O)[O-])cc1,–,–,–,–,–,42000,–,–
CCN(CCc1ccccn1)C(=O)CNC(=O)[C@@H](CCCN=C(N)N)NC(=O)[C@@H](N)Cc1ccc(O)cc1,–,–,–,–,–,510,–,–
CC(=O)O.CCN(CCc1ccc(C#N)cc1)C(=O)CNC(=O)[C@@H](CCCN=C(N)N)NC(=O)[C@@H](N)Cc1ccc(O)cc1,2.2,–,–,1.4,–,1800,–,–
CC(=O)O.CCN(C(=O)CNC(=O)[C@@H](CCCN=C(N)N)NC(=O)[C@@H](N)Cc1ccc(O)cc1)[C@@H](Cc1cccc(F)c1)C(N)=O,0.04,0.08,–,2.2,–,25,1.7,–
CC(=O)O.CN(C(=O)CNC(=O)[C@@H](CCCN=C(N)N)NC(=O)[C@@H](N)Cc1ccc(O)cc1)[C@@H](Cc1ccc([N+](=O)[O-])cc1)C(N)=O,0.25,–,–,2.5,–,36.5,–,–
CC(=O)O.CCN(C(=O)CNC(=O)[C@@H](CCCN=C(N)N)NC(=O)[C@@H](N)Cc1ccc(O)cc1)[C@@H](Cc1ccc(Cl)cc1)C(N)=O,0.03,–,–,1.3,–,0.64,–,–
CC(=O)O.CCN(C(=O)CNC(=O)[C@@H](CCCN=C(N)N)NC(=O)[C@@H](N)Cc1ccc(O)cc1)[C@@H](Cc1ccccc1F)C(N)=O,0.0009,0.15,–,3.9,–,0.39,1.95,5.9
CC(=O)O.CCN(C(=O)CNC(=O)[C@@H](CCCN=C(N)N)NC(=O)[C@@H](N)Cc1ccc(O)cc1)[C@@H](Cc1ccc(F)cc1)C(N)=O,0.0006,0.13,–,2.3,–,2.2,1.6,7.9
CC(=O)O.CCN(C(=O)CNC(=O)[C@@H](CCSC)NC(=O)[C@@H](N)Cc1ccc(O)cc1)[C@@H](Cc1ccc([N+](=O)[O-])cc1)C(N)=O,0.0015,–,–,0.8,–,1.2,–,–
CC(=O)O.CCN(C(=O)CNC(=O)[C@@H](CCCN=C(N)N)NC(=O)[C@@H](N)Cc1ccc(O)cc1)[C@@H](Cc1ccc(Cl)c(Cl)c1)C(N)=O,0.008,1.79,–,9.7,–,0.79,38.2,29.2

SMILES,ED50 (Mus musculus [1]) [mg/kg],ED50 (Mus musculus [2]) [mg/kg],Inhibition (Mus musculus [3]) [%],Ratio (Mus musculus [4]),Inhibition (Mus musculus [5]) [%],EC50 (Cavia porcellus) [nM],ED50 (Mus musculus [6]) [mg/kg],ED50 (Mus musculus [7]) [mg/kg]
CC(=O)O.CCN(C(=O)CNC(=O)[C@@H](CCCN=C(N)N)NC(=O)[C@@H](N)Cc1ccc(O)cc1)[C@@H](Cc1ccc(C(F)(F)F)cc1)C(N)=O,0.13,–,–,2.9,–,6.25,16.9,–
CC(=O)O.CCN(C(=O)CNC(=O)[C@@H](CCCN=C(N)N)NC(=O)[C@@H](N)Cc1ccc(O)cc1)[C@@H](Cc1ccc([N+](=O)[O-])cc1)C(N)=O,0.05,0.06,–,3.4,–,5.2,0.54,13.9
CC(=O)O.CCN(C(=O)CNC(=O)[C@@H](CCCN=C(N)N)NC(=O)[C@H](Cc1ccc(O)cc1)N=C(N)N)[C@@H](Cc1ccc([N+](=O)[O-])cc1)C(N)=O,0.009,0.005,–,5.1,–,3.9,0.34,1.9
CC(=O)O.CCN(C(=O)CNC(=O)[C@@H](CCCN=C(N)N)NC(=O)[C@H](Cc1ccc(O)cc1)N=C(N)N)[C@@H](Cc1ccc(F)cc1)C(N)=O,0.002,0.04,–,6.5,–,0.09,0.9,25.6
CC(=O)O.CCN(CCc1ccc([N+](=O)[O-])s1)C(=O)CNC(=O)[C@@H](CCCN=C(N)N)NC(=O)[C@@H](N)Cc1ccc(O)cc1,1.7,–,–,6.2,–,217,–,–
CC(=O)O.CCN(CCc1ccc(F)cc1)C(=O)CNC(=O)[C@@H](CCCN=C(N)N)NC(=O)[C@@H](N)Cc1ccc(O)cc1,0.14,1.6,–,4.5,–,20.5,12.3,30.8
CC(=O)O.CCN(Cc1ccccc1F)C(=O)CNC(=O)[C@@H](CCCN=C(N)N)NC(=O)[C@@H](N)Cc1ccc(O)cc1,1.1,31.1,0,8,–,325,–,–
CCN(CCc1sccc1[N+](=O)[O-])C(=O)CNC(=O)[C@@H](CCCN=C(N)N)NC(=O)[C@@H](N)Cc1ccc(O)cc1,–,–,–,–,–,146,–,–
CC(=O)O.CCN(CCc1cccc2ccccc12)C(=O)CNC(=O)[C@@H](CCCN=C(N)N)NC(=O)[C@@H](N)Cc1ccc(O)cc1,–,1.4,0,–,31,75.9,–,–
CC(=O)O.CCN(CCc1ccc([N+](=O)[O-])cc1)C(=O)CNC(=O)[C@@H](CCSC)NC(=O)[C@@H](N)Cc1ccc(O)cc1,0.87,–,–,1.1,–,41,–,–
CCN(Cc1c(F)c(F)c(F)c(F)c1F)C(=O)CNC(=O)[C@@H](CCCN=C(N)N)NC(=O)[C@@H](N)Cc1ccc(O)cc1,–,–,–,–,–,820,–,–
CC(=O)O.CCN(CCc1ccccc1[N+](=O)[O-])C(=O)CNC(=O)[C@@H](CCCN=C(N)N)NC(=O)[C@H](Cc1ccc(O)cc1)N=C(N)N,0.03,1.1,–,8.6,–,1.2,52.9,76.1
CC(=O)O.CCN(CCc1ccc([N+](=O)[O-])cc1)C(=O)CNC(=O)[C@@H](CCCN=C(N)N)NC(=O)[C@H](Cc1ccc(O)cc1)N=C(N)N,0.15,0.24,–,9.6,–,30.4,19.2,10
CC(=O)O.CCN(Cc1ccccc1[N+](=O)[O-])C(=O)CNC(=O)[C@@H](CCCN=C(N)N)NC(=O)[C@H](Cc1ccc(O)cc1)N=C(N)N,1.1,4,0,11,14,244,–,–
CC(=O)O.CCN(Cc1ccc([N+](=O)[O-])cc1)C(=O)CNC(=O)[C@@H](CCCN=C(N)N)NC(=O)[C@H](Cc1ccc(O)cc1)N=C(N)N,0.9,7.8,–,4.6,–,470,–,–
CC(=O)O.CCN(CCc1ccc([N+](=O)[O-])s1)C(=O)CNC(=O)[C@@H](CCCN=C(N)N)NC(=O)[C@H](Cc1ccc(O)cc1)N=C(N)N,–,2,–,–,7,25.2,–,–
